Measurements: ChEMBL document CHEMBL4020832, “Development of (6 R)-2-Nitro-6-[4-(trifluoromethoxy)phenoxy]-6,7-dihydro-5 H-imidazo[2,1- b][1,3]oxazine (DNDI-8219): A New Lead for Visceral Leishmaniasis” (J Med Chem, 2018)

Tests used:
[1] = system: Liver; test: Metabolic stability in human liver microsomes assessed as parent compound remaining at 1 uM after 1 hr; format: ADME, microsome
[2] = system: Liver; test: Metabolic stability in CD-1 mouse liver microsomes assessed as parent compound remaining at 1 uM after 1 hr; format: ADME, microsome
[3] = Metabolic stability in hamster liver microsomes assessed as parent compound remaining at 1 uM after 1 hr; format: ADME, microsome; details: read-out: Stability
[4] = Initial concentration in golden Syrian hamster at 2 mg/kg, iv by LC-MS/MS analysis; format: ADME, organism-based, Mesocricetus auratus; details: in vivo
Method in brief: (§1)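 Fasted female golden Syrian hamsters given 2 mg/kg iv as a solution in 20% NMP and 40% PEG-400 in citrate buffer pH 3. Plasma concentrations determined by LC–MS/MS to derive PK parameters.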

[5] = Clearance in golden Syrian hamster at 2 mg/kg, iv by LC-MS/MS analysis; format: ADME, organism-based, Mesocricetus auratus; details: in vivo
[6] = Volume of distribution at steady state in golden Syrian hamster at 2 mg/kg, iv by LC-MS/MS analysis; format: ADME, organism-based, Mesocricetus auratus; details: in vivo, read-out: Vdss; method in brief: as §1
[7] = Half life in golden Syrian hamster at 2 mg/kg, iv by LC-MS/MS analysis; format: ADME, organism-based, Mesocricetus auratus; details: in vivo
Method in brief: (§2)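 Fasted female golden Syrian hamsters. IV dose was 2 mg/kg as a solution in 20% NMP and 40% PEG-400 in citrate buffer (pH 3). Oral dosing at 40–50 mg/kg used PEG-400 as vehicle. Plasma was quantified by LC–MS/MS. AUClast was taken to the last time point (24 or 48 h).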

[8] = AUClast in golden Syrian hamster at 2 mg/kg, iv after 24 to 48 hrs by LC-MS/MS analysis; format: ADME, organism-based, Mesocricetus auratus; details: in vivo; method in brief: as §2
[9] = Cmax in golden Syrian hamster at 50 mg/kg, po by LC-MS/MS analysis; format: ADME, organism-based, Mesocricetus auratus; parameters: dose 50 mg/kg, route oral; details: in vivo; method in brief: as §2
[10] = Tmax in golden Syrian hamster at 50 mg/kg, po by LC-MS/MS analysis; format: ADME, organism-based, Mesocricetus auratus; details: in vivo
[11] = Half life in golden Syrian hamster at 50 mg/kg, po by LC-MS/MS analysis; format: ADME, organism-based, Mesocricetus auratus; details: in vivo
[12] = AUClast in golden Syrian hamster at 50 mg/kg, po after 24 to 48 hrs by LC-MS/MS analysis; format: ADME, organism-based, Mesocricetus auratus; details: in vivo; method in brief: as §2
[13] = system: Syrian golden hamster; test: Oral bioavailability in golden Syrian hamster at 50 mg/kg by LC-MS/MS analysis; format: ADME, organism-based, Mesocricetus auratus; details: in vivo
[14] = system: Liver; test: Metabolic stability in human liver microsomes assessed as parent compound remaining at 0.5 uM after 0.5 hr; format: ADME, microsome
[15] = system: Liver; test: Metabolic stability in CD-1 mouse liver microsomes assessed as parent compound remaining at 0.5 uM after 0.5 hr; format: ADME, microsome
[16] = Metabolic stability in hamster liver microsomes assessed as parent compound remaining at 0.5 uM after 0.5 hr; format: ADME, microsome; details: read-out: Stability
[17] = Initial concentration in Swiss albino mouse at 1 mg/kg, iv by LC-MS/MS analysis; format: ADME, organism-based; details: in vivo
Method in brief: (§3)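 Male Swiss albino mice given 1 mg/kg iv in 20% NMP/40% PEG-400 in 100 mM citrate buffer pH 3. Plasma sampled at 0.083, 0.25, 0.5, 1, 2, 4, 6, 8, 10, 24 and 48 h. Levels measured by LC–MS/MS; noncompartmental PK parameters.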

[18] = Clearance in Swiss albino mouse at 1 mg/kg, iv by LC-MS/MS analysis; format: ADME, organism-based; details: in vivo
[19] = Volume of distribution at steady state in Swiss albino mouse at 1 mg/kg, iv by LC-MS/MS analysis; format: ADME, organism-based; details: in vivo, read-out: Vdss; method in brief: as §3
[20] = system: Mus musculus; test: Half life in Swiss albino mouse at 1 mg/kg, iv by LC-MS/MS analysis; format: ADME, organism-based; details: in vivo
[21] = AUClast in Swiss albino mouse at 1 mg/kg, iv after 24 to 48 hrs by LC-MS/MS analysis; format: ADME, organism-based; details: in vivo
[22] = Cmax in Swiss albino mouse at 25 mg/kg, po by LC-MS/MS analysis; format: ADME, organism-based; parameters: dose 25 mg/kg, route oral; details: in vivo
[23] = Tmax in Swiss albino mouse at 25 mg/kg, po by LC-MS/MS analysis; format: ADME, organism-based; details: in vivo
Method in brief: (§4)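 Male Swiss albino mice dosed orally at 25 mg/kg as a suspension in 0.5% CMC/0.08% Tween 80 in water. Plasma sampled 0.25–48 h, analysed by LC–MS/MS. F from dose-normalized AUClast against a 1 mg/kg iv dose.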

[24] = AUClast in Swiss albino mouse at 25 mg/kg, po after 24 to 48 hrs by LC-MS/MS analysis; format: ADME, organism-based; details: in vivo
[25] = system: Mus musculus; test: Oral bioavailability in Swiss albino mouse at 25 mg/kg by LC-MS/MS analysis; format: ADME, organism-based; details: in vivo; method in brief: as §4
[26] = Cmax in Swiss albino mouse at 40 mg/kg, po by LC-MS/MS analysis; format: ADME, organism-based; parameters: dose 40 mg/kg, route oral; details: Swiss albino, in vivo
[27] = Tmax in Swiss albino mouse at 40 mg/kg, po by LC-MS/MS analysis; format: ADME, organism-based; details: Swiss albino, in vivo
[28] = Half life in Swiss albino mouse at 40 mg/kg, po by LC-MS/MS analysis; format: ADME, organism-based; details: in vivo
[29] = AUClast in Swiss albino mouse at 40 mg/kg, po after 24 to 48 hrs by LC-MS/MS analysis; format: ADME, organism-based; details: Swiss albino, in vivo
[30] = Initial concentration in Sprague-Dawley rat at 1 mg/kg, iv by LC-MS/MS analysis; format: ADME, organism-based; details: in vivo
Method in brief: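 Male Sprague-Dawley rats, fasted, dosed iv at 1 mg/kg as a solution in 20% NMP/40% PEG-400 in citrate buffer (pH 3). Plasma was analysed by LC–MS/MS and C0 was derived with WinNonlin-type PK analysis.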

[31] = Clearance in Sprague-Dawley rat at 1 mg/kg, iv by LC-MS/MS analysis; format: ADME, organism-based; details: in vivo
Method in brief: (§5)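 Fasted male Sprague-Dawley rats. IV dose was 1 mg/kg as a solution in 20% NMP and 40% PEG-400 in citrate buffer (pH 3). Oral dose was 40–50 mg/kg as a suspension in 0.08% Tween 80 and 0.5% CMC in water. Plasma was analysed by LC–MS/MS. AUClast was taken to the last time point (24 or 48 h).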

[32] = Volume of distribution at steady state in Sprague-Dawley rat at 1 mg/kg, iv by LC-MS/MS analysis; format: ADME, organism-based; details: in vivo, read-out: Vdss
Method in brief: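 Fasted male Sprague-Dawley rats received 1 mg/kg iv as a solution in 20% NMP/40% PEG-400 in citrate buffer pH 3. Plasma concentrations by LC–MS/MS used for PK parameter estimation.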

[33] = Half life in Sprague-Dawley rat at 1 mg/kg, iv by LC-MS/MS analysis; format: ADME, organism-based; details: in vivo; method in brief: as §5
[34] = AUClast in Sprague-Dawley rat at 1 mg/kg, iv after 24 to 48 hrs by LC-MS/MS analysis; format: ADME, organism-based; details: in vivo; method in brief: as §5
[35] = Cmax in Sprague-Dawley rat at 40 mg/kg, po by LC-MS/MS analysis; format: ADME, organism-based; parameters: dose 40 mg/kg, route oral; details: Sprague-Dawley, in vivo; method in brief: as §5
[36] = Tmax in Sprague-Dawley rat at 40 mg/kg, po by LC-MS/MS analysis; format: ADME, organism-based; details: Sprague-Dawley, in vivo
Method in brief: (§6)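 Fasted male Sprague-Dawley rats dosed orally at 40–50 mg/kg as a suspension in 0.08% Tween 80/0.5% CMC in water. iv reference was 1 mg/kg in 20% NMP/40% PEG-400 in citrate buffer pH 3. Plasma analysed by LC–MS/MS. F from dose-normalized AUClast.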

[37] = Half life in Sprague-Dawley rat at 40 mg/kg, po by LC-MS/MS analysis; format: ADME, organism-based; details: in vivo; method in brief: as §5
[38] = AUClast in Sprague-Dawley rat at 40 mg/kg, po after 24 to 48 hrs by LC-MS/MS analysis; format: ADME, organism-based; details: in vivo
[39] = Oral bioavailability in Sprague-Dawley rat at 40 mg/kg by LC-MS/MS analysis; format: ADME, organism-based; details: Sprague-Dawley, in vivo; method in brief: as §6

Which Stability [1] does the source give for `O=[N+]([O-])c1cn2c(n1)OC[C@H](OCc1ccc(-c3ccc(F)cc3F)nc1)C2` here?
Its Stability is 58%.

And the Stability [2]?
The Stability was 67%.

And the remaining at 1 h, 1 µM [3]?
The remaining at 1 h, 1 µM was 10%.

And the C0 [4]?
Its C0 is 520 ng/mL.

What about the clearance [5] of the same molecule?
Its clearance is 59 mL/min/kg.

And the Vd [6]?
Its Vd is 5.4 L/kg.

And the half-life [7]?
Its half-life is 1.4 h.

And the AUC(0-t) [8]?
The AUC(0-t) was 0.71 µg·h/mL.

What about the Cmax [9] of the same molecule?
Its Cmax is 1100 ng/mL.

What about the Tmax [10] of the same molecule?
The Tmax was 1.7 h.

And the half-life [11]?
Its half-life is 17 h.

And the AUC(0-t) [12]?
Its AUC(0-t) is 3.4 µg·h/mL.

And the F [13]?
Its F is 21%.

Which results are given for `O=[N+]([O-])c1cn2c(n1)OCC(COc1ccc(OC(F)(F)F)cc1)C2` (stereo unspecified)?
Stability [14]: 78%; Stability [15]: 88%; remaining at 0.5 h, 0.5 µM [16]: 70%; C0 [17]: 340 ng/mL; clearance [18]: 13 mL/min/kg; Vd [19]: 2.5 L/kg; t1/2 [20]: 2 h; AUC(0-t) [21]: 1.25 µg·h/mL; Cmax [22]: 1500 ng/mL; Tmax [23]: 1 h; AUC(0-t) [24]: 15.7 µg·h/mL; F [25]: 50%

With `O=[N+]([O-])c1cn2c(n1)OC[C@H](Oc1ccc(C(F)(F)F)cn1)C2` as the molecule, how does the Cmax [26] read?
Its Cmax is 96000 ng/mL.

And the Stability [1]?
The Stability was 90%.

And the Stability [2]?
The Stability was 92%.

What about the remaining at 1 h, 1 µM [3] of the same molecule?
Its remaining at 1 h, 1 µM is 48%.

And the Tmax [27]?
Its Tmax is 3.1 h.

What about the half-life [28] of the same molecule?
Its half-life is 30 h.

What about the AUC(0-t) [29] of the same molecule?
Its AUC(0-t) is 1780 µg·h/mL.

What about the C0 [30] of the same molecule?
Its C0 is 840 ng/mL.

What about the clearance [31] of the same molecule?
Its clearance is 6.1 mL/min/kg.

And the Vd [32]?
The Vd was 1.5 L/kg.

What about the half-life [33] of the same molecule?
The half-life was 2.7 h.

What about the AUC(0-t) [34] of the same molecule?
Its AUC(0-t) is 2.47 µg·h/mL.

And the Cmax [35]?
Its Cmax is 18000 ng/mL.

And the Tmax [36]?
Its Tmax is 2.7 h.

And the half-life [37]?
The half-life was 3.5 h.

And the AUC(0-t) [38]?
Its AUC(0-t) is 164 µg·h/mL.

And the bioavailability [39]?
Its bioavailability is 100%.

What about the Cmax [9] of the same molecule?
Its Cmax is 12000 ng/mL.

What about the Tmax [10] of the same molecule?
Its Tmax is 3.3 h.

What about the half-life [11] of the same molecule?
Its half-life is 3.1 h.

What about the AUC(0-t) [12] of the same molecule?
Its AUC(0-t) is 71 µg·h/mL.
